Measured values as given in ChEMBL document CHEMBL3525945, “Metabolic switching of BILR 355 in the presence of ritonavir. II. Uncovering novel contributions by gut bacteria and aldehyde oxidase” (Drug Metab Dispos, 2012).

What was measured:
[1] = Drug metabolism in human liver S9 fraction assessed as BILR355 formation at 10 uM by LC-MS/MS analysis in presence of NADPH; assay type: ADME, subcellular; conditions: s9, 10 µM
How it was run: (§1)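 BILR 402 (10 μM final) was incubated with human liver S9 or cytosol (1 mg/mL protein) in 0.05 M potassium phosphate pH 7.4 at 37 °C. Runs were done with or without 2.5 mM NADPH. Samples at 10, 20, 30 and 60 min were quenched in nevirapine/acetonitrile, filtered and analysed by LC-MS/MS; duplicate.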

[2] = Drug metabolism in human liver S9 fraction assessed as BILR355 formation at 10 uM by LC-MS/MS analysis in absence of NADPH; assay type: ADME; conditions: s9, 10 µM; how it was run: as §1
Cytochrome P450 3A4 [3] = biological target: T1, Cytochrome P450 3A4 (Homo sapiens, UniProt P08684); test: Activity at recombinant CYP3A4 (unknown origin) expressed in baculovirus-infected insect cells assessed as enzyme-mediated drug depletion at 1 to 10 uM by LC-MS/MS analysis in presence of NADPH; assay type: ADME; conditions: TDE = time-dependent effect
T1 sequence (P08684 whole entry): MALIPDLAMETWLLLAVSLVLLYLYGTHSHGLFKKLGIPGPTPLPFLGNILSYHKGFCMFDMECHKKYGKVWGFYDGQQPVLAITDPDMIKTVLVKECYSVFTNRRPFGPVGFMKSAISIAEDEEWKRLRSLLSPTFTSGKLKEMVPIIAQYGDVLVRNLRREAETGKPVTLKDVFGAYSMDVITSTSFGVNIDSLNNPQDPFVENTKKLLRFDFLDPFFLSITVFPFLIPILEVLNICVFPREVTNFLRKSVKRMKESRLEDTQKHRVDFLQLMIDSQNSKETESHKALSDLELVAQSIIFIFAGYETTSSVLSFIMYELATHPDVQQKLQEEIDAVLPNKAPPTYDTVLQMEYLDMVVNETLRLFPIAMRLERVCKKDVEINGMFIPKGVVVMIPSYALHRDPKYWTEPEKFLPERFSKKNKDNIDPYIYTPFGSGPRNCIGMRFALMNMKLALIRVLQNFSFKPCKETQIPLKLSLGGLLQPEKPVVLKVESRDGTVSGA
How it was run: (§2)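 BILR 402 (1 or 10 μM) with baculovirus/insect-cell recombinant CYPs, levels scaled to average liver content (1A2 2, 2A6 1, 2B6 0.1, 2C9 1.5, 2C19 1.5, 2D6 0.3, 3A4 5 pmol/mL). Buffer 0.1 M potassium phosphate, 5 mM MgCl2, pH 7.4; 2.5 mM NADPH; 37 °C. Non-transfected insect microsomes served as controls. Aliquots taken 0.5–30 min and acetonitrile-quenched; depletion measured by LC-MS/MS with isotope-labelled internal standard.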

Cytochrome P450 3A4 [4] = biological target: T1, Cytochrome P450 3A4; test: Activity at recombinant CYP3A4 (unknown origin) expressed in baculovirus-infected insect cells assessed as enzyme-mediated drug depletion by measuring compound level at 1 uM after 4 mins by LC-MS/MS analysis in presence of NADPH; assay type: ADME
How it was run: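 rCYP3A4 (5 pmol/mL) incubated with BILR 402 at 1 or 10 μM in 0.1 M potassium phosphate/5 mM MgCl2, pH 7.4, with NADPH at 37 °C. Remaining BILR 402 and BILR 355 formed were read at 4 min by LC-MS/MS against a labelled internal standard.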

Cytochrome P450 1A2 = biological target: T2, Cytochrome P450 1A2 (Homo sapiens, UniProt P05177); test: Activity at recombinant CYP1A2 (unknown origin) expressed in baculovirus-infected insect cells assessed as enzyme-mediated drug depletion at 1 to 10 uM by LC-MS/MS analysis in presence of NADPH; assay type: ADME; how it was run: as §2
T2 sequence (P05177 whole entry): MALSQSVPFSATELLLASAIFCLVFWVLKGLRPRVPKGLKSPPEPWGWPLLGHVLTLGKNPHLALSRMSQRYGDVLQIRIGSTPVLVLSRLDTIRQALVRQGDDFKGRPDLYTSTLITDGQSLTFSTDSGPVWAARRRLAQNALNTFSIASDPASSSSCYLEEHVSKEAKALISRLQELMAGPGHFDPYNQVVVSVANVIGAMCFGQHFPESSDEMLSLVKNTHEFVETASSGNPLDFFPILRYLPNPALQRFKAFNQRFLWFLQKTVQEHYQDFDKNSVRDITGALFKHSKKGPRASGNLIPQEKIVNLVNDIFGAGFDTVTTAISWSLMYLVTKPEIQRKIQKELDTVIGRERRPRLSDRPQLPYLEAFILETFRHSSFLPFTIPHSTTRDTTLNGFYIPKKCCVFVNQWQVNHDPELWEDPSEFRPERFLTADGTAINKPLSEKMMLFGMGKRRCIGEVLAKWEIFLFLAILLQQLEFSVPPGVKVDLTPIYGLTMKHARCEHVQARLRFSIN

Aldehyde oxidase = biological target: T3, Aldehyde oxidase (Homo sapiens, UniProt Q06278); test: Drug metabolism in human liver cytosol assessed as intrinsic clearance for high affinity low capacity site aldehyde-oxidase-mediated BILR516 metabolite formation measured per mg protein after 10 mins by Eadie-Hofstee plot analysis; assay type: ADME, tissue-based
T3 sequence (Q06278 whole entry): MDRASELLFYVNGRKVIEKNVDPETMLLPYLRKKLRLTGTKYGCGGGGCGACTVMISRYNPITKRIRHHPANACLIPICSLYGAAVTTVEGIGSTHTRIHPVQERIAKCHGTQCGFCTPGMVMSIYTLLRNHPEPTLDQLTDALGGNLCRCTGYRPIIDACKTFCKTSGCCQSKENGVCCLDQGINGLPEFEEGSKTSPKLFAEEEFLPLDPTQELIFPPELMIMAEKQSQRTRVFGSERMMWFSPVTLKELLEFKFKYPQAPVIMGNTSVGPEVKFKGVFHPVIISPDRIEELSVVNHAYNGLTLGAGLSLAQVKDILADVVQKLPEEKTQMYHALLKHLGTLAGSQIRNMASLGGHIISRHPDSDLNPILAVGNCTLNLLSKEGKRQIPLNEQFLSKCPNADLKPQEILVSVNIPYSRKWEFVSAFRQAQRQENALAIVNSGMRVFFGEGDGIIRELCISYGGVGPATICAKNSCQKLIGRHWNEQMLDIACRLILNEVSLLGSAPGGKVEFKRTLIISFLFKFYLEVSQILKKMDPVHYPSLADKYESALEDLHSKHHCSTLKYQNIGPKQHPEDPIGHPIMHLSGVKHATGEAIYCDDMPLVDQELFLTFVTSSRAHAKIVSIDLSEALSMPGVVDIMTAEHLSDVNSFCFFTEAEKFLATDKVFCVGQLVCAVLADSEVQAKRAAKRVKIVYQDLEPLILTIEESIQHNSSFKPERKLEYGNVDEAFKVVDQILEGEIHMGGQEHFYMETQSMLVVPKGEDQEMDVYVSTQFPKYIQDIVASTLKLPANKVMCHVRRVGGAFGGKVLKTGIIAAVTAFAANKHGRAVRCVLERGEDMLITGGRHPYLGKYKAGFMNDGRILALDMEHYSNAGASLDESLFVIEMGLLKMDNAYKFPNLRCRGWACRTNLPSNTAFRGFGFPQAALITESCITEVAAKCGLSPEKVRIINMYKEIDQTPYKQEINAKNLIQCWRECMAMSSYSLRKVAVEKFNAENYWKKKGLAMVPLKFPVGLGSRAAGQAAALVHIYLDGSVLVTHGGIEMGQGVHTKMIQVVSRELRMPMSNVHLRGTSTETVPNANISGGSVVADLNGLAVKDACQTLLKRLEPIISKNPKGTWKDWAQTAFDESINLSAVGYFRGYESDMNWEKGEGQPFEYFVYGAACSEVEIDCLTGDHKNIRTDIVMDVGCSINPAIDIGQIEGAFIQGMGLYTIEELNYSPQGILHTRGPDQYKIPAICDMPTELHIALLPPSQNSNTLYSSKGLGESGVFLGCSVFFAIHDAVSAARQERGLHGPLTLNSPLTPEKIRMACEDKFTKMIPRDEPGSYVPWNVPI
How it was run: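 Human liver cytosol (0.1 mg/mL) was incubated with BILR 402 at 12 concentrations, 0.061–125 μM, for 10 min at 37 °C in 0.05 M potassium phosphate pH 7.4 without NADPH, within the linear range for protein and time. […] Apparent Km and Vmax were derived from the kinetic data.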

Structure (SMILES): CCN1c2ncc(CCOc3ccnc4ccccc34)cc2C(=O)N(C)c2cccnc21
- Drug metabolism [1]: metabolite_detected
- Drug metabolism [2]: metabolite_not_detected
- Drug metabolism (Cytochrome P450 3A4 [3]): tde
- Drug metabolism (Cytochrome P450 3A4 [4]): 0.25 µM
- Drug metabolism (Cytochrome P450 1A2): metabolite_not_detected
- CLHH (Aldehyde oxidase): 437 µL/min/mg
